# According to ChEMBL document CHEMBL1136237, “2-piperidin-4-yl-benzimidazoles with broad spectrum antibacterial activities” (2003):
# Legend:
# Candida albicans [1] = experiment: Antifungal activity determined against Candida albicans 10231; assay type: functional
# Procedure, shortened: (§1)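 Candida albicans: an overnight-culture yeast suspension was added to compound in 2.5% DMSO in water, giving a final inoculum of about 10^2–10^3 CFU/well. Plates were incubated 40–48 h at 25 °C, and growth versus a no-compound control was read as A595. MIC was given as a range: complete inhibition at the higher concentration, viable cells at the lower.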
# Enterococcus faecalis [2] = experiment: Antibacterial activity determined against Enterococcus faecalis ATCC 4200; assay type: functional
# Procedure, shortened: as §1, with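 “Broth microdilution:” for “Candida albicans:”, “bacterial” for “yeast”, “20–24” for “40–48”, “37” for “25”, “relative to” for “versus”, “upper” for “higher”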
# Klebsiella pneumoniae = experiment: Antibacterial activity determined against gram-negativeK. pneumoniae 13383; assay type: functional
# Procedure, shortened: as §1, with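 “Broth microdilution:” for “Candida albicans:”, “bacterial” for “yeast”, “20–24” for “40–48”, “37” for “25”, “relative to” for “versus”, “upper” for “higher”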
# Enterococcus faecalis [3] = experiment: Antibacterial activity determined against Enterococcus faecalis ATCC 11823; assay type: functional
# Procedure, shortened: as §1, with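 “Broth microdilution:” for “Candida albicans:”, “bacterial” for “yeast”, “20–24” for “40–48”, “37” for “25”, “relative to” for “versus”, “upper” for “higher”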
# Staphylococcus aureus [4] = experiment: Antibacterial activity determined against Staphylococcus aureus; assay type: functional
# Procedure, shortened: as §1, with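 “Broth microdilution:” for “Candida albicans:”, “bacterial” for “yeast”, “20–24” for “40–48”, “37” for “25”, “relative to” for “versus”, “upper” for “higher”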
# Enterococcus faecium [5] = experiment: Antibacterial activity determined against Enterococcus faecium ATCC 882; assay type: functional
# Procedure, shortened: as §1, with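 “Broth microdilution:” for “Candida albicans:”, “bacterial” for “yeast”, “20–24” for “40–48”, “37” for “25”, “relative to” for “versus”, “upper” for “higher”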
# Enterococcus faecalis [6] = experiment: Antibacterial activity determined against Enterococcus faecalis ATCC 828; assay type: functional
# Procedure, shortened: as §1, with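 “Broth microdilution:” for “Candida albicans:”, “bacterial” for “yeast”, “20–24” for “40–48”, “37” for “25”, “relative to” for “versus”, “upper” for “higher”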
# Proteus vulgaris = experiment: Antibacterial activity determined against gram-negativeP. vulgaris 8427; assay type: functional
# Procedure, shortened: as §1, with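 “Broth microdilution:” for “Candida albicans:”, “bacterial” for “yeast”, “20–24” for “40–48”, “37” for “25”, “relative to” for “versus”, “upper” for “higher”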
# Enterococcus faecalis [7] = experiment: Antibacterial activity determined against Enterococcus faecalis ATCC 49757; assay type: functional
# Procedure, shortened: as §1, with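 “Broth microdilution:” for “Candida albicans:”, “bacterial” for “yeast”, “20–24” for “40–48”, “37” for “25”, “relative to” for “versus”, “upper” for “higher”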
# Enterococcus faecalis [8] = experiment: Antibacterial activity determined against Enterococcus faecalis ATCC 23241; assay type: functional
# Procedure, shortened: as §1, with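 “Broth microdilution:” for “Candida albicans:”, “bacterial” for “yeast”, “20–24” for “40–48”, “37” for “25”, “relative to” for “versus”, “upper” for “higher”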
# Staphylococcus aureus [9] = experiment: Antibacterial activity determined against gram-positive Staphylococcus aureus 13709; assay type: functional
# Procedure, shortened: as §1, with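 “Broth microdilution:” for “Candida albicans:”, “bacterial” for “yeast”, “20–24” for “40–48”, “37” for “25”, “relative to” for “versus”, “upper” for “higher”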
# Enterococcus hirae = experiment: Antibacterial activity determined against gram-positive Enterococcus hirae 29212; assay type: functional
# Procedure, shortened: as §1, with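 “Broth microdilution:” for “Candida albicans:”, “bacterial” for “yeast”, “20–24” for “40–48”, “37” for “25”, “relative to” for “versus”, “upper” for “higher”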
# Enterococcus faecium [10] = experiment: Antibacterial activity determined against Enterococcus faecium ATCC 6569; assay type: functional
# Procedure, shortened: as §1, with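 “Broth microdilution:” for “Candida albicans:”, “bacterial” for “yeast”, “20–24” for “40–48”, “37” for “25”, “relative to” for “versus”, “upper” for “higher”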
# [11] = Inhibition of bacterial transcription/translation
# Streptococcus pneumoniae = experiment: Antibacterial activity determined against gram-positive Streptococcus pneumoniae 6303; assay type: functional
# Procedure, shortened: as §1, with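 “Broth microdilution:” for “Candida albicans:”, “bacterial” for “yeast”, “20–24” for “40–48”, “37” for “25”, “relative to” for “versus”, “upper” for “higher”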
# Escherichia coli [12] = experiment: Antibacterial activity determined against gram-negativeE. coli 25922; assay type: functional
# Procedure, shortened: as §1, with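 “Broth microdilution:” for “Candida albicans:”, “bacterial” for “yeast”, “20–24” for “40–48”, “37” for “25”, “relative to” for “versus”, “upper” for “higher”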
# Streptococcus pyogenes = experiment: Antibacterial activity determined against gram-positive Streptococcus pyogenes 49399; assay type: functional
# Procedure, shortened: as §1, with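 “Broth microdilution:” for “Candida albicans:”, “bacterial” for “yeast”, “20–24” for “40–48”, “37” for “25”, “relative to” for “versus”, “upper” for “higher”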
# Escherichia coli [13] = experiment: Antibacterial activity determined against Escherichia coli; assay type: functional
# Procedure, shortened: as §1, with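 “Broth microdilution:” for “Candida albicans:”, “bacterial” for “yeast”, “20–24” for “40–48”, “37” for “25”, “relative to” for “versus”, “upper” for “higher”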
# Pseudomonas aeruginosa = experiment: Antibacterial activity determined against gram-negativeP. aeruginosa 25416; assay type: functional
# Procedure, shortened: as §1, with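 “Broth microdilution:” for “Candida albicans:”, “bacterial” for “yeast”, “20–24” for “40–48”, “37” for “25”, “relative to” for “versus”, “upper” for “higher”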
# Candida albicans [14] = experiment: Antibacterial activity determined against Candida albicans 10231; assay type: functional; procedure, shortened: as §1
SMILES,MIC (Candida albicans [1]) [µM],MIC (Enterococcus faecalis [2]) [µM],MIC (Klebsiella pneumoniae) [µM],MIC (Enterococcus faecalis [3]) [µM],MIC (Staphylococcus aureus [4]) [µM],MIC (Enterococcus faecium [5]) [µM],MIC (Enterococcus faecalis [6]) [µM],MIC (Proteus vulgaris) [µM],MIC (Enterococcus faecalis [7]) [µM],MIC (Enterococcus faecalis [8]) [µM],MIC (Staphylococcus aureus [9]) [µM],MIC (Enterococcus hirae) [µM],MIC (Enterococcus faecium [10]) [µM],IC50 [11] [µM],MIC (Streptococcus pneumoniae) [µM],MIC (Escherichia coli [12]) [µM],MIC (Streptococcus pyogenes) [µM],MIC (Escherichia coli [13]) [µM],MIC (Pseudomonas aeruginosa) [µM],MIC (Candida albicans [14]) [µM]
CCCCCNCc1ccc(Cn2c(C3CCNCC3)nc3cc(Cl)c(Cl)cc32)cc1,50,6,6,3,6,6,6,25,6,6,6,1,3,> 100,12,12,3,12,25,–
NCCNCc1ccc(Cn2c(C3CCNCC3)nc3cc(Cl)c(Cl)cc32)cc1,> 100,12,12,6,6,12,12,25,12,12,6,3,6,12,12,12,6,12,12,–
NCCCCCCCCNCc1ccc(Cn2c(C3CCNCC3)nc3cc(Cl)c(Cl)cc32)cc1,> 100,25,6,6,6,–,50,12,50,–,6,1,12,> 100,6,6,3,6,25,–
Clc1cc2nc(C3CCNCC3)n(Cc3ccc(CBr)cc3)c2cc1Cl,–,–,–,–,> 100,–,–,–,–,–,–,–,–,> 100,–,–,–,> 100,–,–
NCCCCCCNCc1ccc(Cn2c(C3CCNCC3)nc3cc(Cl)c(Cl)cc32)cc1,> 100,–,12,–,6,–,–,25,–,–,6,1,–,> 100,12,12,3,12,25,–
Clc1cc2nc(C3CCNCC3)n(Cc3ccc(CNC4CCNCC4)cc3)c2cc1Cl,–,12,12,12,6,12,12,25,12,12,6,3,12,> 100,12,12,6,12,12,50
Clc1cc2nc(C3CCNCC3)[nH]c2cc1Cl,–,–,–,–,> 100,–,–,–,–,–,–,–,–,> 100,–,–,–,> 100,–,–
NC1CCN(Cc2ccc(Cn3c(C4CCNCC4)nc4cc(Cl)c(Cl)cc43)cc2)CC1,50,12,25,12,6,12,12,25,12,12,6,3,6,60,25,50,6,50,12,–
CCn1c(C2CCNCC2)nc2cc(Cl)c(Cl)cc21,–,–,–,–,> 100,–,–,–,–,–,–,–,–,> 100,–,–,–,> 100,–,–
Clc1cc2nc(C3CCNCC3)n(Cc3cccnc3)c2cc1Cl,–,–,–,–,50,–,–,–,–,–,–,–,–,> 100,–,–,–,50,–,–
Fc1ccc(Cn2c(C3CCNCC3)nc3cc(Cl)c(Cl)cc32)cc1,–,–,–,–,> 100,–,–,–,–,–,–,–,–,> 100,–,–,–,> 100,–,–
NCCCCNCc1ccc(Cn2c(C3CCNCC3)nc3cc(Cl)c(Cl)cc32)cc1,> 100,12,25,12,6,12,12,–,12,12,6,3,12,50,25,25,6,25,25,–
Clc1cc2nc(C3CCNCC3)n(Cc3ccc(Cn4cncn4)cc3)c2cc1Cl,–,–,–,–,12,–,–,–,–,–,–,–,–,> 100,–,–,–,12,–,–
